Data set [1] is described as follows: Selectivity index, ratio of IC50 for african green monkey (Cercopithecus aethiops) Vero cells to IC50 for chloroquine-sensitive Plasmodium falciparum 3D7. It is filed as toxicity, cell-based. The following applies: read-out: Ratio IC50. In a few lines:
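Ratio of the Vero IC50 to the 3D7 IC50. Vero monkey kidney […] cells at 1 × 10⁴ cells/well exposed to varying compound concentrations for 72 h, MTT read-out, IC50 from non-linear regression. The 3D7 IC50 comes from a 72 h SYBR Green I fluorescence assay using twofold serial dilutions from 500 ng/ml.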

Data set [2] deals with Plasmodium falciparum. Briefly: Antimalarial activity against chloroquine-sensitive Plasmodium falciparum 3D7 after 72 hrs. It is filed as functional, organism-based. The following applies: 3D7, 72 h. The essentials:
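P. falciparum 3D7 cultured with 0.5% parasitaemia in a 2.5% cell suspension. Compounds are made up as 5 mg/ml DMSO stocks. Twofold serial dilutions (seven concentrations) start at 500 ng/ml, or 25 ng/ml for chloroquine, in duplicate wells. Incubated 72 h, then lysis buffer with SYBR Green I, 1 h at room temperature, fluorescence read. IC50 from non-linear regression dose–response curves.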

In data set [3] the test system is Plasmodium yoelii. Nature of the data set: Antimalarial activity against chloroquine-resistant Plasmodium yoelii N67 infected in Swiss mice (Mus musculus) assessed as suppression of parasitaemia at 100 mg/kg, peroral for 4 days. The class given is functional. The following applies: N67, 96 h, route oral. The essentials:
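Swiss mice (22 2 g), groups of five, inoculated with 1 × 10⁶ parasitized RBC on day 0; dosed once daily days 0–3, orally, 0.1 ml aqueous suspension with a few drops of Tween 80. Parasitaemia read from thin blood smears between days 4 and 6; group mean used for percent suppression versus untreated controls; CQ-treated mice as reference.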

As usually defined, the IC50 is the concentration needed to halve the response being measured. What is called inhibition in vivo is the percentage by which the read-out fell short of the control. Regarding `COc1ccc2nc3cc(Cl)ccc3c(Nc3ccc(Nc4nc(NCCCN(C)C)nc(Nc5ccccc5)n4)cc3)c2c1`, the selectivity ratio in data set [1] worked out at 295. Also, the IC50 in data set [2] stood at 0.00421 µM. For the same compound, the inhibition in vivo at 100 mg/kg in data set [3] amounted to 95.7%.
Turning to `COc1ccc2nc3cc(Cl)ccc3c(Nc3ccc(Nc4nc(NCCN5CCOCC5)nc(Nc5ccc(F)cc5)n4)cc3)c2c1`, the selectivity ratio in data set [1] is 3090. The compound also showed an IC50 in data set [2] of 0.0201 µM. The inhibition in vivo at 100 mg/kg in data set [3] is 98.7%.
On to `COc1ccc2nc3cc(Cl)ccc3c(Nc3ccc(Nc4nc(NCCN(C)C)nc(Nc5ccc(F)cc5)n4)cc3)c2c1`, for which, in data set [1], the selectivity ratio was determined as 28.1. In data set [2], this compound showed an IC50 of 0.0401 µM.
Turning to `COc1ccc2nc3cc(Cl)ccc3c(Nc3ccc(Nc4nc(NCCN5CCOCC5)nc(Nc5ccccc5)n4)cc3)c2c1`, in data set [1], the selectivity ratio amounted to 2900. In data set [2], this compound had a half-inhibitory concentration (IC50) of 0.00697 µM. For the same compound, the inhibition in vivo at 100 mg/kg in data set [3] came out at 96.6%.
Taken in the same sequence, the figures for `COc1ccc2nc3cc(Cl)ccc3c(Nc3ccc(Nc4nc(NCCO)nc(Nc5ccccc5)n4)cc3)c2c1` were 755, 0.00946 µM and 58.5%.
As for `COc1ccc2nc3cc(Cl)ccc3c(Nc3ccc(Nc4nc(Nc5ccccc5)nc(NC5CCCC5)n4)cc3)c2c1`, in data set [1], the selectivity ratio is 5010. Also, in data set [2], the IC50 was determined as 0.0175 µM.
As for `CCN(CC)CCNc1nc(Nc2ccccc2)nc(Nc2ccc(Nc3c4ccc(Cl)cc4nc4ccc(OC)cc34)cc2)n1`, in data set [1], the selectivity ratio came out at 137. For the same compound, the IC50 in data set [2] amounted to 0.0218 µM.
The corresponding values for `COc1ccc2nc3cc(Cl)ccc3c(Nc3ccc(Nc4nc(NCCCN(C)C)nc(Nc5ccc(F)cc5)n4)cc3)c2c1` are 99.8 and 0.0352 µM.
As to `CCN(CC)CCNc1nc(Nc2ccc(F)cc2)nc(Nc2ccc(Nc3c4ccc(Cl)cc4nc4ccc(OC)cc34)cc2)n1`, the selectivity ratio in data set [1] is 155. This compound also returned an IC50 in data set [2] of 0.0279 µM. In data set [3], the inhibition in vivo at 100 mg/kg was found to be 95.4%.
Regarding `CCN1CCN(c2nc(Nc3ccccc3)nc(Nc3ccc(Nc4c5ccc(Cl)cc5nc5ccc(OC)cc45)cc3)n2)CC1`, in data set [1], the selectivity ratio worked out at 164. Besides, the IC50 in data set [2] came out at 0.0192 µM.
Taken in the same sequence, the figures for `CCCCNc1nc(Nc2ccccc2)nc(Nc2ccc(Nc3c4ccc(Cl)cc4nc4ccc(OC)cc34)cc2)n1` were 138 and 0.289 µM.
On to `COc1ccc2nc3cc(Cl)ccc3c(Nc3ccc(Nc4nc(NCCN(C)C)nc(Nc5ccccc5)n4)cc3)c2c1`, for which, in data set [1], the selectivity ratio was determined as 160. The compound further showed an IC50 in data set [2] of 0.00795 µM. Moreover, in data set [3], the inhibition in vivo at 100 mg/kg came out at 49%.
As for `CCN1CCN(c2nc(Nc3ccc(F)cc3)nc(Nc3ccc(Nc4c5ccc(Cl)cc5nc5ccc(OC)cc45)cc3)n2)CC1`, the selectivity ratio in data set [1] worked out at 193. In data set [2], this compound registered an IC50 of 0.0656 µM.
The corresponding values for `COc1ccc2nc3cc(Cl)ccc3c(Nc3ccc(Nc4nc(NN)nc(Nc5ccccc5)n4)cc3)c2c1` are 31.4 and 0.00427 µM.
The corresponding values for `COc1ccc2nc3cc(Cl)ccc3c(Nc3ccc(Nc4nc(NCCCN5CCOCC5)nc(Nc5ccc(F)cc5)n4)cc3)c2c1` are 1560 and 0.0451 µM.
As to `COc1ccc2nc3cc(Cl)ccc3c(Nc3ccc(Nc4nc(Nc5ccccc5)nc(N5CCN(C)CC5)n4)cc3)c2c1`, in data set [1], the selectivity ratio came to 146. Further, in data set [2], 0.0221 µM corresponded to half-maximal inhibition (IC50).
On to `CCN(CC)CCCC(C)Nc1ccnc2cc(Cl)ccc12` (stereo unspecified) [CHLOROQUINE], for which, in data set [3], the inhibition in vivo at 100 mg/kg worked out at 99.9%.
For the compound `CNc1nc(Nc2ccc(F)cc2)nc(Nc2ccc(Nc3c4ccc(Cl)cc4nc4ccc(OC)cc34)cc2)n1`, the selectivity ratio in data set [1] turned out to be 336. The compound also displayed an IC50 in data set [2] of 0.116 µM.
The corresponding values for `COc1ccc2nc3cc(Cl)ccc3c(Nc3ccc(Nc4nc(Nc5ccc(F)cc5)nc(N5CCN(C)CC5)n4)cc3)c2c1` are 210 and 0.0494 µM.
Taken in the same sequence, the figures for `COc1ccc2nc3cc(Cl)ccc3c(Nc3ccc(Nc4nc(N)nc(Nc5ccccc5)n4)cc3)c2c1` were 448 and 0.0684 µM.
The corresponding values for `COc1ccc2nc3cc(Cl)ccc3c(Nc3ccc(Nc4nc(NCCCN5CCOCC5)nc(Nc5ccccc5)n4)cc3)c2c1` are 61.4 and 0.0151 µM.
For the compound `COc1ccc2nc3cc(Cl)ccc3c(Nc3ccc(Nc4nc(NCCCO)nc(Nc5ccccc5)n4)cc3)c2c1`, the selectivity ratio in data set [1] was found to be 17.4. Further, half-maximal inhibition in data set [2] (IC50) was put at 0.365 µM.
Taken in the same sequence, the figures for `COc1ccc2nc3cc(Cl)ccc3c(Nc3ccc(Nc4nc(N)nc(Nc5ccc(F)cc5)n4)cc3)c2c1` were 37.1 and 0.119 µM.

For the origin of these results see ChEMBL document CHEMBL1153706, “Synthesis of 9-anilinoacridine triazines as new class of hybrid antimalarial agents” (Bioorg Med Chem Lett, 2009).
